Results: publication PMC8359128 (ACS Omega, 2021)

What was measured:
human CB1 receptor [1] = biological target: T1, human CB1 receptor (Homo sapiens, UniProt P21554); experiment: Competitive radioligand; format: binding; conditions: for inhibition at 10 µM: read-out: % displacement at 10 μM CB1
human CB2 receptor [2] = biological target: T2, human CB2 receptor (Homo sapiens, UniProt P34972); experiment: Competitive radioligand; format: binding; conditions: for inhibition at 10 µM: read-out: % displacement at 10 μM CB2
T2 sequence (P34972 whole entry): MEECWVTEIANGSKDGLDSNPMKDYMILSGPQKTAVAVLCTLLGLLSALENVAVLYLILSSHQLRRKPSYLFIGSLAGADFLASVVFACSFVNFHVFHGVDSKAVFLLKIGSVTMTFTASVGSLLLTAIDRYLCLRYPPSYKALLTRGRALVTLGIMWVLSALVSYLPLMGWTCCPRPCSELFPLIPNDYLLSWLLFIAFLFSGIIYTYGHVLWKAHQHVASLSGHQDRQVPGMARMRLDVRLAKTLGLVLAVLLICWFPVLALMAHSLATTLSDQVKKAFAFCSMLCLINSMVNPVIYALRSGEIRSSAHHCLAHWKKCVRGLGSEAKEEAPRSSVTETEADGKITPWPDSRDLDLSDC

human CB1 receptor [3] = biological target: T1, human CB1 receptor; experiment: [35S]-GTPγS functional assay, CB1; format: biochemical; conditions: for functional behavior at CB1: GTPγS
In short: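 Membranes (20 µg) from HEK293 cells stably expressing human CB1, incubated with 0.5 nM [35S]-GTPγS, 30 µM GDP and test compound in 50 mM Tris-HCl, 150 mM NaCl, 9 mM MgCl2, 0.2 mM EGTA, 1.4 mg/mL BSA, pH 7.4. Incubation 2 h, 37 °C, gentle shaking. […] Filtration, scintillation counting. Duplicates; EC50 by nonlinear regression.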

human CB2 receptor [4] = biological target: T2, human CB2 receptor; experiment: [35S]-GTPγS functional assay, CB2; format: biochemical; conditions: for functional behavior at CB2: GTPγS
[5] = (−)-trans vs (+)-trans isomer; cited from earlier work
[6] = IC50 CB2 displacement (bound given in text)
[7] = IC50 ± SEM CB2, competitive radioligand binding, triplicate

T1 sequence (P21554 whole entry): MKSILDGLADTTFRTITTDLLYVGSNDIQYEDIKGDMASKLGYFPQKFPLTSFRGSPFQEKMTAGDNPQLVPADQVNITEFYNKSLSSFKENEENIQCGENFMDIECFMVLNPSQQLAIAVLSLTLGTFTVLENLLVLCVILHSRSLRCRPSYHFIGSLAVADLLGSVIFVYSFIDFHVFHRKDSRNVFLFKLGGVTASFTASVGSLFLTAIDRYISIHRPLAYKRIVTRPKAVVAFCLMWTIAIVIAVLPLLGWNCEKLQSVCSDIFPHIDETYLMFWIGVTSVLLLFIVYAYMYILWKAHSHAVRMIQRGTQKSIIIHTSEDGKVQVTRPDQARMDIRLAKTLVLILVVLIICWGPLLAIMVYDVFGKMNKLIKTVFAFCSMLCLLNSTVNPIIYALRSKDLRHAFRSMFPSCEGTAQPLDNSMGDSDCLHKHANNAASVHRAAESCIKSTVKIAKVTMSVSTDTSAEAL

Structure (SMILES)	inhibition at 10 µM (human CB1 receptor [1]) [%]	Ki (human CB2 receptor [2]) [nM]	IC50 (human CB2 receptor [2]; [6]) [nM]	IC50 (human CB2 receptor [2]; [7]) [nM]	inhibition at 10 µM (human CB2 receptor [2]) [%]	also measured
C[C@H]1CC[C@H]2[C@H](C1)c1c(O)cc(-c3ccccc3)cc1OC2(C)C [11A, (6aS,9S,10aS)-6,6,9-Trimethyl-3-phenyl-6a,7,8,9,10,10a-hexahydro-6H-benzo[c]chromen-1-ol]	34.3	1570 ± 836	≤ 3200	3150 ± 1670	57.3	
C[C@H]1CC[C@H]2[C@H](C1)c1c(O)cc(-c3ccc4c(c3)OCO4)cc1OC2(C)C [11B, (6aS,9S,10aS)-3-(Benzo[d][1,3]dioxol-5-yl)-6,6,9-trimethyl-6a,7,8,9,10,10a-hexahydro-6H-benzo[c]chromen-1-ol]	30.8	117 ± 11.7	≤ 3200		67	
C[C@H]1CC[C@H]2[C@H](C1)c1c(O)cc(-c3ccc(C#N)cc3)cc1OC2(C)C [11C, 4-((6aS,9S,10aS)-1-Hydroxy-6,6,9-trimethyl-6a,7,8,9,10,10a-hexahydro-6H-benzo[c]chromen-3-yl)benzonitrile]	-7.02				22.1	
C[C@H]1CC[C@H]2[C@H](C1)c1c(O)cc(-c3ccoc3)cc1OC2(C)C [11D, (6aS,9S,10aS)-3-(Furan-3-yl)-6,6,9-trimethyl-6a,7,8,9,10,10a-hexahydro-6H-benzo[c]chromen-1-ol]	34				44.4	
CCCCCC/C=C/c1cc(O)c2c(c1)OC(C)(C)[C@H]1CC[C@H](C)C[C@H]21 [11E, (6aS,9S,10aS)-6,6,9-Trimethyl-3-((E)-oct-1-en-1-yl)-6a,7,8,9,10,10a-hexahydro-6H-benzo[c]chromen-1-ol]	66.8	573 ± 106	≤ 3200	1150 ± 212	50.4	IC50 (human CB1 receptor [1]): 684 ± 326 nM; Ki (human CB1 receptor [1]): 342 ± 95.8 nM; EC50 (human CB1 receptor [3]): 239 ± 68 nM; functional behavior at CB1 (human CB1 receptor [3]): agonist
C[C@H]1CC[C@H]2[C@H](C1)c1c(O)cc(/C=C/c3ccc(C(F)(F)F)cc3)cc1OC2(C)C [11F, (6aS,9S,10aS)-6,6,9-Trimethyl-3-((E)-4-(trifluoromethyl)styryl)-6a,7,8,9,10,10a-hexahydro-6H-benzo[c]chromen-1-ol]	43.2				23.9	
C[C@H]1CC[C@H]2[C@H](C1)c1c(O)cc(/C=C/c3ccc(Cl)cc3)cc1OC2(C)C [11G, (6aS,9S,10aS)-3-((E)-4-Chlorostyryl)-6,6,9-trimethyl-6a,7,8,9,10,10a-hexahydro-6H-benzo[c]chromen-1-ol]	7.54				8.7	
C[C@H]1CC[C@H]2[C@H](C1)c1c(O)cc(-c3cccc4c3oc3ccccc34)cc1OC2(C)C [11H, (6aS,9S,10aS)-3-(Dibenzo[b,d]furan-4-yl)-6,6,9-trimethyl-6a,7,8,9,10,10a-hexahydro-6H-benzo[c]chromen-1-ol]	29.4	63.7 ± 8.19	≤ 3200	127 ± 16.4	76.2	EC50 (human CB2 receptor [4]; EC50 GTPγS CB2, duplicate): 5730 ± 3290 nM; functional behavior at CB2 (human CB2 receptor [4]): agonists
C[C@H]1CC[C@H]2[C@H](C1)c1c(O)cc(-c3ccc(Oc4ccccc4)cc3)cc1OC2(C)C [11I, (6aS,9S,10aS)-6,6,9-Trimethyl-3-(4-phenoxyphenyl)-6a,7,8,9,10,10a-hexahydro-6H-benzo[c]chromen-1-ol]	34.4				16.3	
C[C@H]1CC[C@H]2[C@H](C1)c1c(O)cc(-c3csc4ccccc34)cc1OC2(C)C [11J, (6aS,9S,10aS)-3-(Benzo[b]thiophen-3-yl)-6,6,9-trimethyl-6a,7,8,9,10,10a-hexahydro-6H-benzo[c]chromen-1-ol]	56.4	40.2 ± 2.91	≤ 3200	80.4 ± 5.82	70.4	functional behavior at CB2 (human CB2 receptor [4]): agonists; IC50 (human CB1 receptor [1]): > 2000 nM; Ki (human CB1 receptor [1]): > 1000 nM; EC50 (human CB1 receptor [3]): 1470 ± 708 nM; functional behavior at CB1 (human CB1 receptor [3]): agonists
C[C@H]1CC[C@H]2[C@H](C1)c1c(O)cc(-c3cc(C(F)(F)F)cc(C(F)(F)F)c3)cc1OC2(C)C [11K, (6aS,9S,10aS)-3-(3,5-Bis(trifluoromethyl)phenyl)-6,6,9-trimethyl-6a,7,8,9,10,10a-hexahydro-6H-benzo[c]chromen-1-ol]	-26.7				11.2	
CCCCCc1cc(O)c2c(c1)OC(C)(C)[C@@H]1CCC(C)=C[C@@H]21 [dronabinol]						potency relative to the (+)-trans-isomer of Δ9-THC [5]: 6–100 times
